Reference: ChEMBL document CHEMBL1629418, “Spiroimidazolidinone NPC1L1 inhibitors. Part 2: structure-activity studies and in vivo efficacy” (Bioorg Med Chem Lett, 2010)

Legend:
[1] = tested on: Mus musculus; assay: Inhibition of [3H]cholesterol absorption in C57BL/6 mouse plasma at 1 mg/kg, po after 5 hrs; type: functional; conditions: C57BL/6, Plasma
In short: (§1)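 Male C57BL/6 mice received compound orally as a suspension in 0.2 mL of 0.25% methocel. After 30 min, mice were given 0.2 mL oral [3H]cholesterol in IntraLipid. Mice were euthanized at 1.5 h or 5 h. Plasma [3H]cholesterol was counted from cardiac-puncture blood; liver was saponified for [3H]cholesterol. Six data points per dose were averaged; % inhibition reported.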

[2] = tested on: Mus musculus; assay: Inhibition of [3H]cholesterol absorption in C57BL/6 mouse plasma at 1 mg/kg, po after 1.5 hrs; type: functional; conditions: C57BL/6, Plasma; in short: as §1
[3] = tested on: Mus musculus; assay: Inhibition of cholesterol-absorption in mouse at 10 mg/kg, po; type: functional; in short: as §1
[4] = tested on: Mus musculus; assay: Inhibition of cholesterol-absorption in mouse liver at 100 mg/kg, po; type: functional; in short: as §1
[5] = target: T1, NPC1-like intracellular cholesterol transporter 1 (Homo sapiens, UniProt Q9UHC9); assay: Displacement of [35S](2S,3S,4S,5R,6S)-6-(4-((2S,3R)-3-((S)-3-(4-fluorophenyl)-3-hydroxypropyl)-1-(4-(3-(methylsulfonamido)prop-1-ynyl)phenyl)-4-oxoazetidin-2-yl)phenoxy)-3,4,5-trihydroxytetrahydro-2H-pyran-2-carboxylic acid from human NCP1L1 expressed in HEK 293; type: cell-based, HEK293
T1 sequence (Q9UHC9 whole entry): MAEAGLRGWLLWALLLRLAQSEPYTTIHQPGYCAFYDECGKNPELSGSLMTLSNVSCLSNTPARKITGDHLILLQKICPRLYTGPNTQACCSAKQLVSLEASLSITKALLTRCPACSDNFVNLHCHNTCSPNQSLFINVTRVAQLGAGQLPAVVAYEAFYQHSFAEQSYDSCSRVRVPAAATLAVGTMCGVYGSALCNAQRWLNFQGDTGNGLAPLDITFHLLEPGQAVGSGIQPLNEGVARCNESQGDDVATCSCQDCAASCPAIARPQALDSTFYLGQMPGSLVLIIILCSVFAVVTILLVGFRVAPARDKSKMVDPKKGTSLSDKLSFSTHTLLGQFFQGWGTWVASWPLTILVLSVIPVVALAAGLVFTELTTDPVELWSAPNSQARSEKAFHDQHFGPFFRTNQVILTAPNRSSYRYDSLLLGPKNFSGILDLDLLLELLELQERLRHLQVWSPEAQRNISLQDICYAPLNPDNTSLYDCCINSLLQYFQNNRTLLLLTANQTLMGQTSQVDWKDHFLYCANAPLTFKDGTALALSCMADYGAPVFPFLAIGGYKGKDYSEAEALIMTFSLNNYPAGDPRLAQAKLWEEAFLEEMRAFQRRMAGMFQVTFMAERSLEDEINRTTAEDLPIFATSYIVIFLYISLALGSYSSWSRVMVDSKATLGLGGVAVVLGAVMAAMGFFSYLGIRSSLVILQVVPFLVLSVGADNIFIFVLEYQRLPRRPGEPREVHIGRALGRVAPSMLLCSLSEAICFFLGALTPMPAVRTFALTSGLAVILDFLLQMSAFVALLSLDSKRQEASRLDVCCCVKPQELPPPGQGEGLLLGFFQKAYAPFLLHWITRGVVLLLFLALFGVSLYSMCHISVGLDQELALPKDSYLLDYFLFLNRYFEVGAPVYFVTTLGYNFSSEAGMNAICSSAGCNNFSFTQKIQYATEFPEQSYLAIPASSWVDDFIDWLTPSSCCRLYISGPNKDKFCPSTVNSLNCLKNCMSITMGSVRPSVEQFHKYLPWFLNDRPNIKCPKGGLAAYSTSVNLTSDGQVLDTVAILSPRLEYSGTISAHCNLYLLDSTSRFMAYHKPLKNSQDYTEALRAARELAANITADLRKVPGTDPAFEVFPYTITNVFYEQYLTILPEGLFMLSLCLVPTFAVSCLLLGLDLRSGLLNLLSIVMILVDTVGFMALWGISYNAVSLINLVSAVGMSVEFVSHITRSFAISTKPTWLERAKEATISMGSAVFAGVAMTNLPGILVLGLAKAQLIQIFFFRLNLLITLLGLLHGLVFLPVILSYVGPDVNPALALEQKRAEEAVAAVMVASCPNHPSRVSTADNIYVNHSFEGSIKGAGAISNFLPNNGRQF

[6] = tested on: Mus musculus; assay: Inhibition of cholesterol-absorption in mouse plasma at 100 mg/kg, po; type: functional; in short: as §1
[7] = target: NPC1-like intracellular cholesterol transporter 1 (Mus musculus) (UniProt Q6T3U4); assay: Displacement of [35S](2S,3S,4S,5R,6S)-6-(4-((2S,3R)-3-((S)-3-(4-fluorophenyl)-3-hydroxypropyl)-1-(4-(3-(methylsulfonamido)prop-1-ynyl)phenyl)-4-oxoazetidin-2-yl)phenoxy)-3,4,5-trihydroxytetrahydro-2H-pyran-2-carboxylic acid from mouse NCP1L1 expressed in mouse brush border membrane; type: cell membranes
NPC1-like intracellular cholesterol transporter 1 (Mus musculus), sequence (Q6T3U4 21-1333 limits assumed): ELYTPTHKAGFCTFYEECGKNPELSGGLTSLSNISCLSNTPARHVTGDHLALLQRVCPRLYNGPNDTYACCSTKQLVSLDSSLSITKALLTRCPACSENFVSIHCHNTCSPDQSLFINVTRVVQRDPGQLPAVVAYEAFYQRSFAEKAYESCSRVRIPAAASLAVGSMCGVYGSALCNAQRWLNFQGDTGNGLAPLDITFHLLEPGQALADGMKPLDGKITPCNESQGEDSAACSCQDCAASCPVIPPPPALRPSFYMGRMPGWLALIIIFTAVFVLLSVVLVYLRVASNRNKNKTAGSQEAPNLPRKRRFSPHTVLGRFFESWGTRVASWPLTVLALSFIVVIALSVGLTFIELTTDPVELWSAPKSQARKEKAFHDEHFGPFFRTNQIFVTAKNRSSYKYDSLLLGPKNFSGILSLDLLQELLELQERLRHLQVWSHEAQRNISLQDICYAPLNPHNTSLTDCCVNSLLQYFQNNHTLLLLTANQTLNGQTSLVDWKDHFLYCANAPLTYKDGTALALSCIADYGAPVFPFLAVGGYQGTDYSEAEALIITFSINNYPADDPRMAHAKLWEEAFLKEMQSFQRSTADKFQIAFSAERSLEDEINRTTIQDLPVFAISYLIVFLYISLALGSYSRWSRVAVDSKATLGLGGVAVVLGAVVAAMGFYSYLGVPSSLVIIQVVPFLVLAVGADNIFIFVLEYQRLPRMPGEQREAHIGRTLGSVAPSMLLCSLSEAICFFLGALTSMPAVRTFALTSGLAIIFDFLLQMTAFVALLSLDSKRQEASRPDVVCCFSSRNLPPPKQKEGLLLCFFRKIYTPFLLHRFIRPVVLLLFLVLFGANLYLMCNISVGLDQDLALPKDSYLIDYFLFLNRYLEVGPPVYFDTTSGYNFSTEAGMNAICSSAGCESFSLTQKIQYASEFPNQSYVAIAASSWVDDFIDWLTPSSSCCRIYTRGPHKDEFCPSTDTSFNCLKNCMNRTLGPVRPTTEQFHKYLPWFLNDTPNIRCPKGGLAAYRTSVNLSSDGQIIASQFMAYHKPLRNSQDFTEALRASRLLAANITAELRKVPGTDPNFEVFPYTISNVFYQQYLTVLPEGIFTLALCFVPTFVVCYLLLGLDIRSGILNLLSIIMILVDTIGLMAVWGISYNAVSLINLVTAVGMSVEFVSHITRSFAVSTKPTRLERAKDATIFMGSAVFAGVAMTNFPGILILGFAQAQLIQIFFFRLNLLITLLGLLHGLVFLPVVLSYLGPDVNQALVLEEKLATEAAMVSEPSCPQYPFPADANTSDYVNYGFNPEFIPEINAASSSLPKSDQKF

[8] = tested on: Mus musculus; assay: Inhibition of [3H]cholesterol absorption in C57BL/6 mouse plasma at 30 mg/kg, po after 1.5 hrs; type: functional; conditions: C57BL/6, Plasma; in short: as §1
[9] = tested on: Mus musculus; assay: Inhibition of [3H]cholesterol absorption in C57BL/6 mouse plasma at 100 mg/kg, po after 1.5 hrs; type: functional; conditions: C57BL/6, Plasma; in short: as §1
[10] = tested on: Mus musculus; assay: Inhibition of cholesterol-absorption in mouse plasma at 30 mg/kg, po; type: functional; in short: as §1
[11] = tested on: Mus musculus; assay: Inhibition of [3H]cholesterol absorption in C57BL/6 mouse plasma at 100 mg/kg, po after 5 hrs; type: functional; conditions: C57BL/6, Plasma; in short: as §1
[12] = tested on: Mus musculus; assay: Inhibition of cholesterol-absorption in mouse plasma at 10 mg/kg, po; type: functional; in short: as §1
[13] = tested on: Mus musculus; assay: Inhibition of [3H]cholesterol absorption in C57BL/6 mouse plasma at 10 mg/kg, po after 1.5 hrs; type: functional; conditions: C57BL/6, Plasma; in short: as §1
[14] = target: T2, NPC1-like intracellular cholesterol transporter 1 (Homo sapiens) (UniProt Q9UHC9); assay: Binding affinity to human NPC1L1
T2 sequence (whole entry): T1 sequence (Q9UHC9 whole entry)

O=C1[C@H](CC[C@H](O)c2ccc(F)cc2)[C@@H](c2ccc(O)cc2)N1c1ccc(F)cc1 [EZETIMIBE]
inhibition in vivo at 1 mg/kg [1]: 90% | inhibition in vivo at 1 mg/kg [2]: 7%

COC(=O)CCNC(=O)CN1CN(c2ccccc2)C2(CCN(C(=O)c3ccc(C(C)(C)C)cc3)CC2)C1=O
inhibition in vivo at 10 mg/kg [3]: 44%

O=C(CN1CN(c2ccccc2)C2(CCN(C(=O)c3ccc(C4CCCCC4)cc3)CC2)C1=O)NCCCO
inhibition in vivo at 100 mg/kg [4]: 70% | IC50 [5]: 14 µM | inhibition in vivo at 100 mg/kg [6]: 43% | inhibition in vivo at 10 mg/kg [3]: 42%

O=C(CN1CN(c2ccccc2)C2(CCN(C(=O)c3ccc(C4CCCCC4)cc3)CC2)C1=O)N1CCN(C(=O)c2ccccc2)CC1
inhibition in vivo at 100 mg/kg [4]: 46% | IC50 [5]: 4.8 µM | inhibition in vivo at 100 mg/kg [6]: 52% | IC50 [7]: 19 µM

CCc1nn(CC)c(C2CCN(C(=O)CN3CN(c4ccccc4)C4(CCN(C(=O)c5ccc(C(C)(C)C)cc5)CC4)C3=O)CC2)c1C
inhibition in vivo at 30 mg/kg [8]: 48% | inhibition in vivo at 100 mg/kg [9]: 62% | IC50 [5]: 2.5 µM | inhibition in vivo at 100 mg/kg [6]: 62% | inhibition in vivo at 30 mg/kg [10]: 48% | IC50 [7]: 40 µM | inhibition in vivo at 100 mg/kg [11]: 67% | inhibition in vivo at 10 mg/kg [12]: 35% | inhibition in vivo at 10 mg/kg [13]: 35%

O=C(CN1CN(c2ccccc2)C2(CCN(C(=O)c3ccc(C4CCCCC4)cc3)CC2)C1=O)NCCCCO
IC50 [5]: 1.7 µM | inhibition in vivo at 10 mg/kg [3]: 52%

COC(=O)CCCNC(=O)CN1CN(c2ccccc2)C2(CCN(C(=O)c3ccc(C(C)(C)C)cc3)CC2)C1=O
inhibition in vivo at 10 mg/kg [3]: 35%

CC(C)(C)c1ccc(C(=O)N2CCC3(CC2)C(=O)N(CC(=O)N2CCCCC2)CN3c2ccccc2)cc1
Activity [14]: 2.5 µM

CC(C)(C)OC(=O)N1CCN(C(=O)CN2CN(c3ccccc3)C3(CCN(C(=O)c4ccc(C5CCCCC5)cc4)CC3)C2=O)CC1
inhibition in vivo at 100 mg/kg [4]: 58% | IC50 [5]: 3.5 µM | inhibition in vivo at 100 mg/kg [6]: 4.5% | IC50 [7]: 49 µM

CC(C)(C)OC(=O)NCCCCNC(=O)CN1CN(c2ccccc2)C2(CCN(C(=O)c3ccc(C(C)(C)C)cc3)CC2)C1=O
inhibition in vivo at 10 mg/kg [3]: 7%

CS(=O)(=O)NCCCNC(=O)CN1CN(c2ccccc2)C2(CCN(C(=O)c3ccc(C4CCCCC4)cc3)CC2)C1=O
inhibition in vivo at 100 mg/kg [4]: < 5% | IC50 [5]: 2.5 µM | inhibition in vivo at 100 mg/kg [6]: < 5% | inhibition in vivo at 10 mg/kg [3]: 42%

CC(C)(C)OC(=O)N1CCN(C(=O)CN2CN(c3ccccc3)C3(CCN(C(=O)c4ccc(C(C)(C)C)cc4)CC3)C2=O)CC1
IC50 [5]: 1 µM | IC50 [7]: 49 µM

CC(C)(C)OC(=O)NCNC(=O)CN1CN(c2ccccc2)C2(CCN(C(=O)c3ccc(C(C)(C)C)cc3)CC2)C1=O
IC50 [5]: 59 µM

COC(=O)CNC(=O)CN1CN(c2ccccc2)C2(CCN(C(=O)c3ccc(C4CCCCC4)cc3)CC2)C1=O
IC50 [5]: 3.7 µM

NCCCNC(=O)CN1CN(c2ccccc2)C2(CCN(C(=O)c3ccc(C4CCCCC4)cc3)CC2)C1=O
IC50 [5]: 3.1 µM

CC(C)(C)c1ccc(C(=O)N2CCC3(CC2)C(=O)N(CC(=O)NCCCCCO)CN3c2ccccc2)cc1
IC50 [5]: 3.8 µM

CCOC(=O)C1CCCN(C(=O)CN2CN(c3ccccc3)C3(CCN(C(=O)c4ccc(C(C)(C)C)cc4)CC3)C2=O)C1 (configuration not stated)
IC50 [5]: 8.2 µM

CC(C)(C)c1ccc(C(=O)N2CCC3(CC2)C(=O)N(CC(=O)N2CCC(O)CC2)CN3c2ccccc2)cc1
IC50 [5]: 4.7 µM

CC(C)(C)c1ccc(C(=O)N2CCC3(CC2)C(=O)N(CC(=O)NCCCCN)CN3c2ccccc2)cc1
IC50 [5]: 14 µM

CC(C)(C)c1ccc(C(=O)N2CCC3(CC2)C(=O)N(CC(=O)NCCC(=O)O)CN3c2ccccc2)cc1
IC50 [5]: 23.6 µM

CCOC(=O)C1CCN(C(=O)CN2CN(c3ccccc3)C3(CCN(C(=O)c4ccc(C(C)(C)C)cc4)CC3)C2=O)CC1
IC50 [5]: 3.1 µM

CC(C)(C)c1ccc(C(=O)N2CCC3(CC2)C(=O)N(CC(=O)N2CCCC(O)C2)CN3c2ccccc2)cc1 (configuration not stated)
IC50 [5]: 12.2 µM

CC(C)(C)OC(=O)NCC1CCN(C(=O)CN2CN(c3ccccc3)C3(CCN(C(=O)c4ccc(C(C)(C)C)cc4)CC3)C2=O)CC1
IC50 [5]: 4.2 µM

CC(C)(C)OC(=O)NCCCNC(=O)CN1CN(c2ccccc2)C2(CCN(C(=O)c3ccc(C(C)(C)C)cc3)CC2)C1=O
IC50 [5]: 3.2 µM
